Source: PubChem
dFosB act-1 – enhances mouse delta FosB homodimer DNA binding. purified delta FosB, TAMRA-CDK5 oligo fluorescence polarization; percent of positive-control signal above neutral wells. AID 493131. 340,000 compounds, 0.99% hits. activation, % at 25 µM;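 active = mean activation above about 17%, with every replicate also reaching it, limit read from the data, passing the limit was not always enough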
Target sequence (P13346 whole entry, looked up): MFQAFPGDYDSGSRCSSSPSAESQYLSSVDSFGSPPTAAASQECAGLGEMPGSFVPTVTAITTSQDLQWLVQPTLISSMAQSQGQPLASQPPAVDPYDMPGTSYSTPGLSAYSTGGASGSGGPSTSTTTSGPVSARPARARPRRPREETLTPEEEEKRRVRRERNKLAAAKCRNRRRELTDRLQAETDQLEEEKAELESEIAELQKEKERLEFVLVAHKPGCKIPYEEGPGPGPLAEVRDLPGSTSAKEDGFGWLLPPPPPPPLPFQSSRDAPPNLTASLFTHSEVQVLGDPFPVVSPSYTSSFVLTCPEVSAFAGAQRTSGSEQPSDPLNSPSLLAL
SR-BI uptake up – activators of SR-BI mediated HDL lipid uptake | CHO ldlA[mSR-BI] cells, DiI-HDL uptake fluorescence, 3 h; 100 = double the neutral-control signal | activation, % at 12.5 µM | 320,000 compounds, 0.096% hits;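 active = mean replicate activation of at least 60% and every replicate at or above 60%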
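Assay system: CHO ldlA[mSR-BI] cells, LDL receptor-null, SR-BI overexpressing; medium: Ham's F12 with 0.5% BSA, HEPES 25 mM, pH 7.4; also added: DiI-HDL 10 µg/mL; timing: 3 h uptake period with compound, 37 °C; signal: DiI fluorescence, bottom read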
PvdQ inh – P. aeruginosa PvdQ acylase inhibition; purified PvdQ acylase, fluorescence plate reader; 340,000 compounds, 0.063% hits; inhibition, % at 10 µM; AID 488965; in the data active = inhibition above about 30%, passing the limit was not always enough
SR-BI DiI inh – inhibitors of mouse SR-BI mediated HDL lipid uptake; inhibition, % at 12.5 µM; Q61009; AID 488896; 320,000 compounds, 0.96% hits; ldlA[mSR-BI] CHO cells, DiI-HDL uptake fluorescence, 3 h;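 active = mean replicate inhibition of at least 70% and a set share of replicates each scoring 70 or more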
S100A4 inh HTS – blocks human S100A4 binding to myosin IIA peptide; P26447; inhibition, % at 10.7 µM; S100A4/TAMRA-MyoIIA peptide fluorescence polarization; 360,000 compounds, 0.14% hits;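 active = mean inhibition of at least 70% across replicates, with every replicate also reaching that level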
Target sequence (P26447 whole entry, looked up): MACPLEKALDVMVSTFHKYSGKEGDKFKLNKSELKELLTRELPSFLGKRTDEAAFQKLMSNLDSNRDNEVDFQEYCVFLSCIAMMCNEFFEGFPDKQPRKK
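Material: S100A4 monomer protein | Medium: HEPES pH 7.2 with CaCl2, KCl, NaCl, DTT, Triton | Reagent: Labelled myosin peptide probe, 5 nM | Doses: One dose per compound | Times: 5 min incubation before reading | Benchmarks: Neutral control DMSO, positive control TFP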
RAD54 branch – RAD54 (human) branch migration inhibition; RAD54 Holliday junction branch migration, FAM/BHQ fluorescence; Q92698; inhibition, % at 10.4 µM; 360,000 compounds, 0.14% hits;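 active = mean normalized replicate activity at least 40 and at least half of replicates scoring 40 or more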;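 note: inhibitors cause a drop in the FAM fluorescence signal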
dFosB act-2 – enhances mouse delta FosB homodimer binding to DNA | 2,400 tested, under 10 active | AID 588690 | purified delta FosB, TAMRA-CDK5 oligo fluorescence polarization; normalised: neutral wells 0, positive control 100 | shares compounds with dFosB act-1 | activation, % at 24.9 µM;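 active = highest replicate activation at or above 34% and every replicate reaching that threshold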;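 note: higher polarization means more probe DNA bound by delta FosB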
Each line names hits and unclear results; the compound was inactive in the other large screens (follow-up assays come after a bar, where shown). The list is not random: actives were taken first. Their share in the collection is about 1.6%.

Cc1oc2cc(O)ccc2c(=O)c1Oc1ccc(F)cc1	dFosB act-1 18.7 | dFosB act-2 inactive
CCCCn1c(SCC(=O)c2ccc(OC)c(OC)c2)nc2cc(S(N)(=O)=O)ccc21	dFosB act-1 23.0 (no result: S100A4 inh HTS, RAD54 branch) | dFosB act-2 inactive
CC(=O)Nc1ccc(NC(=O)C(C)OC(=O)c2cccc(S(=O)(=O)N3CCCCC3)c2)cc1 (stereo unspecified)	dFosB act-1 32.2 | dFosB act-2 inactive
C[C@H](CO)N1C[C@H](C)[C@H](CN(C)C)Oc2ccc(NC(=O)CCC(F)(F)F)cc2CC1=O	none (no result: dFosB act-1, SR-BI uptake up, PvdQ inh, SR-BI DiI inh)
CCOc1cc(/C=C2/NC(=O)N(CC(=O)Nc3cccc(C)c3)C2=O)ccc1O	dFosB act-1 19.4 (no result: S100A4 inh HTS) | dFosB act-2 inactive
Cc1cccc(NC(=O)CN2C(=O)S/C(=C\c3ccccn3)C2=O)c1	dFosB act-1 40.7 (no result: RAD54 branch) | dFosB act-2 inactive
COCC(=O)N1[C@H](CO)[C@@H](c2ccccc2)C12CN(C(=O)NC1CCCC1)C2	none (no result: dFosB act-1, SR-BI uptake up, PvdQ inh, SR-BI DiI inh, RAD54 branch)
O=C(CN1C(=O)c2ccccc2C1=O)Nc1ccccc1	dFosB act-1 24.0 | dFosB act-2 inactive
O=C(Cn1ncc2c([nH]c3ccccc32)c1=O)NCCc1ccccc1	dFosB act-1 43.5 | dFosB act-2 inactive
Cc1ccc(Nc2nc(Nc3ccc(C)cc3)nc(SC3=NCCS3)n2)cc1	dFosB act-1 26 (no result: S100A4 inh HTS, RAD54 branch) | dFosB act-2 inactive
O=C(CN1C(=O)S/C(=C\C=C\c2ccccc2)C1=O)Nc1ccc(O)cc1	dFosB act-1 61.4 (no result: S100A4 inh HTS) | dFosB act-2 inactive
Cc1ccc(CC(=O)NCCc2ccc(S(N)(=O)=O)cc2)cc1	none
CCN(C(=O)COC(=O)/C=C/c1ccc(OC)c(OC)c1)c1c(N)n(Cc2ccccc2)c(=O)[nH]c1=O	dFosB act-1 19.9 | dFosB act-2 inactive
COc1cc(/C=N/NC(=O)c2ccccc2O)ccc1OCC(=O)Nc1ccccc1	dFosB act-1 27.5 | dFosB act-2 inactive
Cc1ccc(C(=O)NCC(=O)NCCSc2ccc(Br)cc2)cc1	none (no result: RAD54 branch)
CO[C@@H]1CN(C)C(=O)c2cc(NS(=O)(=O)c3cn(C)cn3)ccc2OC[C@@H](C)N(CC2CC2)C[C@@H]1C	none (no result: dFosB act-1, SR-BI uptake up, PvdQ inh, SR-BI DiI inh)
COc1ccc(S(=O)(=O)N(C)C[C@H]2Oc3cc(C4=CCCC4)ccc3S(=O)(=O)N([C@@H](C)CO)C[C@H]2C)cc1	none (no result: dFosB act-1, SR-BI uptake up, PvdQ inh, SR-BI DiI inh)
O=C(CN1C(=O)S/C(=C\c2ccccn2)C1=O)Nc1ccc(F)cc1	dFosB act-1 48.2 | dFosB act-2 inactive
CC[C@@H](C)[C@H](NC(=O)Cc1c(C)c2cc3c(C)coc3c(C)c2oc1=O)C(=O)O	none (no result: SR-BI uptake up, SR-BI DiI inh)
CC(=O)Nc1ccc2nc(NC(=O)COc3ccccc3Cl)sc2c1	none
Cc1ccc(C(C)C)c(OCC(=O)NNC(=O)Cn2[nH]c(=O)c3ccccc3c2=O)c1	dFosB act-1 34.6 | dFosB act-2 inactive
COc1cccc(-c2ccc3n(c2=O)C[C@H]2[C@H](CO)[C@@H](C(=O)NCC4CC4)N(C(C)=O)[C@@H]32)c1	none (no result: dFosB act-1, SR-BI uptake up, PvdQ inh, SR-BI DiI inh)
COc1cc(OC)cc(-c2c(C#Cc3ccsc3)c3cc(-c4cc(OC)c(OC)c(OC)c4)ccc3n2C)c1	none
CCCNC(=O)C[C@@H]1CC[C@@H]2[C@H](COc3ccc(NS(=O)(=O)CC)cc3C(=O)N2C)O1	none (no result: dFosB act-1, SR-BI uptake up, PvdQ inh, SR-BI DiI inh)
O=C(CN1C(=O)S/C(=C\c2ccccn2)C1=O)Nc1ccccc1	dFosB act-1 60.5 | dFosB act-2 inactive
CCN(C(=O)COC(=O)c1ccc2ccccc2c1)c1c(N)n(Cc2ccccc2)c(=O)[nH]c1=O	dFosB act-1 38.4 | dFosB act-2 inactive
COCCn1c(SCC(=O)c2c(N)n(C3CC3)c(=O)[nH]c2=O)nnc1-c1ccc(Cl)cc1	dFosB act-1 20.6 | dFosB act-2 inactive
CN1C(=O)c2cc(NC(=O)c3ccc(C(F)(F)F)cc3)ccc2OC[C@H]2O[C@@H](CC(=O)O)CC[C@H]21	none (no result: dFosB act-1, SR-BI uptake up, PvdQ inh, SR-BI DiI inh)
